Tests used:
Conditions in all cases: stereoisomer not certain
[1] = tested on: OR2M3 D11N
In short: (§1)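 Each entry records the cell line, G-protein, co-transfected protein and tags used. Methods varied with the source, often transient luciferase assays in mammalian cell lines. A receptor–molecule pair is called responsive (active) if the original authors judged its signal statistically different from baseline and non-responsive (inactive) otherwise.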

[2] = tested on: OR2M3 I13L A33G M144T
In short: as §1

[3] = tested on: OR2M3 I13L A33G R266H
In short: as §1

[4] = tested on: OR2M3 I13L A33G
In short: as §1

[5] = tested on: OR2M3 I13L M144T
In short: as §1

[6] = tested on: OR2M3 I13L
OR2M3 I13L, sequence (as listed by the source, stated change not applied): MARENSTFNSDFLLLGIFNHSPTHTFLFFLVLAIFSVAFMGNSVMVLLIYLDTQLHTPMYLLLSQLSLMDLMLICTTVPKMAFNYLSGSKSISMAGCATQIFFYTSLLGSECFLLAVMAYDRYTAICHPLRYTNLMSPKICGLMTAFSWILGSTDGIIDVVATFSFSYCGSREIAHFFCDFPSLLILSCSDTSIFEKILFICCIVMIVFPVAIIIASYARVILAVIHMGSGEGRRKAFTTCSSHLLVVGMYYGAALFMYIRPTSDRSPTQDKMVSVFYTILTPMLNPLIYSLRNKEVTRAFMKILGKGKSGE
In short: as §1

[7] = tested on: OR2M3 I198V
OR2M3 I198V, sequence (as listed by the source, stated change not applied): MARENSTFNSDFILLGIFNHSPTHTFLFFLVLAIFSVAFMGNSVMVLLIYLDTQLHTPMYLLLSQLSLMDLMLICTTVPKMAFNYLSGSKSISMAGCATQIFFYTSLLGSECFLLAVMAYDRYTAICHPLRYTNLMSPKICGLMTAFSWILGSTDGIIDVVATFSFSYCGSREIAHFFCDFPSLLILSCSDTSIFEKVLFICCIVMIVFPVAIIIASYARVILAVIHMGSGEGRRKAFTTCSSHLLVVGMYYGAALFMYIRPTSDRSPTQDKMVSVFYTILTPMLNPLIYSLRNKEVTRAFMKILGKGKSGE
In short: as §1

[8] = tested on: OR2M3 I289N
OR2M3 I289N, sequence (as listed by the source, stated change not applied): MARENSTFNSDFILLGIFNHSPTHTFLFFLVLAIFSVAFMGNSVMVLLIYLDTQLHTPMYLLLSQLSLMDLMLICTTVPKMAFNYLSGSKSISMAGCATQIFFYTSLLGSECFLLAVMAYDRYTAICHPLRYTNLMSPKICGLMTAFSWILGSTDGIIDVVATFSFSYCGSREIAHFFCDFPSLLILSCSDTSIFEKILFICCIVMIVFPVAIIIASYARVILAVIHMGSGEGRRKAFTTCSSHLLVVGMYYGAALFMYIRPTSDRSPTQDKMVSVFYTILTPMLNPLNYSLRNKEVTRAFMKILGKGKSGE
In short: as §1

[9] = tested on: OR2M3 L63F
OR2M3 L63F, sequence (as listed by the source, stated change not applied): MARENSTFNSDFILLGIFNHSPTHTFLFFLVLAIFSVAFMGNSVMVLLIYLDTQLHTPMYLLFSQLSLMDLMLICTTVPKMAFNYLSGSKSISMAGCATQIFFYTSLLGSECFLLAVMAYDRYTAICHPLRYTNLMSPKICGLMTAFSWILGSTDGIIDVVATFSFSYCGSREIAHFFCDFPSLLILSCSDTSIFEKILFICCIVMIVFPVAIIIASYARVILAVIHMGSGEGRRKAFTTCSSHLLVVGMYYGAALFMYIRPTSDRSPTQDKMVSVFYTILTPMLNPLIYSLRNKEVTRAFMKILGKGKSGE
In short: as §1

[10] = tested on: OR2M3 M144T
OR2M3 M144T, sequence (as listed by the source, stated change not applied): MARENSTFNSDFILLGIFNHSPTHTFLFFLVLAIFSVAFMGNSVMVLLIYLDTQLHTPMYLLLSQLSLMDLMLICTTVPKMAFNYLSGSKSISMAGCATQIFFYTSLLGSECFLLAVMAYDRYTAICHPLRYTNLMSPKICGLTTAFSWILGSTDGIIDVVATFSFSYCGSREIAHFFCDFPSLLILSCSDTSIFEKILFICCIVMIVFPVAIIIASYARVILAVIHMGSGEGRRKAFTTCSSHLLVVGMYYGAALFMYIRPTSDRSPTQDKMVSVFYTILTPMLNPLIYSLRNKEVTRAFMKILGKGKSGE
In short: as §1

Measured: odorant receptor agonist call

OR2M3 D11N, sequence (as listed by the source, stated change not applied): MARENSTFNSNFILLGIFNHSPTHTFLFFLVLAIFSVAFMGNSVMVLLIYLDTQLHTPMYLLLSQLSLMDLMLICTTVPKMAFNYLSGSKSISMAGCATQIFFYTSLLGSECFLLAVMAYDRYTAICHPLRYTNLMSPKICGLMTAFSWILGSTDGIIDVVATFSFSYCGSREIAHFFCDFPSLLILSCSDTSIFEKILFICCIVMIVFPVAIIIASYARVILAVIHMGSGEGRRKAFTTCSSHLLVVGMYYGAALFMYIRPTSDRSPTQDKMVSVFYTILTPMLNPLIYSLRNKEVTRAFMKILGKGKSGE

CCC(S)C(C)CO (stereo not given)
active: [1] | [3] | [4] | [5] | [6] | [7] | [10]
inactive: [2] | [8] | [9]

Reference: the M2OR odorant receptor database
